Assay results reported in ChEMBL document CHEMBL1127640, “Synthesis and evaluation of 7 alpha-iodo-5 alpha-dihydrotestosterone as a potential radioligand for androgen receptor” (J Med Chem, 1994).

What was measured:
[1] = target: T1, Progesterone receptor (Homo sapiens) (UniProt P06401); assay: Relative binding affinity for progesterone receptor in MCF-7 cell cytosol extract
T1 sequence (whole entry): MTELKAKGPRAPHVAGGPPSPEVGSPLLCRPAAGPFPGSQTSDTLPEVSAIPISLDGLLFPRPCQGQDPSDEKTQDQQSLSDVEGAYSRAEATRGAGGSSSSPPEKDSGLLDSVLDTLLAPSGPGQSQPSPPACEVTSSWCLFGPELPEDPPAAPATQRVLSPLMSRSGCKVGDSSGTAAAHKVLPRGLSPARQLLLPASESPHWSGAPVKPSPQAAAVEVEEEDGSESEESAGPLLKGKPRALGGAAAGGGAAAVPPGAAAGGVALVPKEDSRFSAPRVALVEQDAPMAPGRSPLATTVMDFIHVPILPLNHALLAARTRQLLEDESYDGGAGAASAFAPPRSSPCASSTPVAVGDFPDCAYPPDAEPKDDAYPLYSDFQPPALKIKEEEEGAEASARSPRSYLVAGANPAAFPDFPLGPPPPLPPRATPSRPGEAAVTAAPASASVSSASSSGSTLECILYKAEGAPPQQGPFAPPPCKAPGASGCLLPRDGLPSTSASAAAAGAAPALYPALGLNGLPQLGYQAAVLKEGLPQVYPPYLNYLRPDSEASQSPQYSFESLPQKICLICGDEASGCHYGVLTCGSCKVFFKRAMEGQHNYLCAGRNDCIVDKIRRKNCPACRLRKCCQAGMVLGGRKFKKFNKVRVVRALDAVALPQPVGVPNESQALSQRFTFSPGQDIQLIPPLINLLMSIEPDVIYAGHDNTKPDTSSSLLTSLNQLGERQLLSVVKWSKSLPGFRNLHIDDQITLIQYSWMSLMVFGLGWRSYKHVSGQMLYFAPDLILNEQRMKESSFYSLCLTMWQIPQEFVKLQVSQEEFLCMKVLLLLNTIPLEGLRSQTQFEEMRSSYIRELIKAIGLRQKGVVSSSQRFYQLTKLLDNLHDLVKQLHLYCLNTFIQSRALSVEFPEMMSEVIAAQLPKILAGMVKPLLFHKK

Rattus norvegicus = organism: Rattus norvegicus; assay: Relative binding affinity for progesterone receptor in rat uterine cytosol extract; settings: Uterus
Procedure, shortened: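 Tissue homogenized in molybdate-free TEGT buffer, and cytosol (105000g supernatant) used at 0.8–1.2 mg/mL protein. Incubation was 20 h at 4 °C with 1.0 nM [3H]R5020 (final) over a competitor range. Bound/free separated on Sephadex LH-20, then scintillation counting.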

What does the source list for `C[C@@H]1CC2=CC(=O)CCC2[C@H]2CC[C@@]3(C)[C@@H](CC[C@@]3(O)/C=C/I)[C@H]12` (some centres not stated)?
Binding [1]: 9.84%; Binding (Rattus norvegicus): 12.3%

For `C[C@]12CC[C@H]3[C@@H](CCC4=CC(=O)CC[C@@]43C)[C@@H]1CC[C@@H]2O`, which Binding [1] is on record?
Its Binding is 0.112%.

What about the Binding (Rattus norvegicus) of the same compound?
The Binding was 1.55%.

For `C[C@]12CCC(=O)C[C@@H]1CC[C@@H]1[C@@H]2CC[C@]2(C)[C@@H](O)CC[C@@H]12`, which Binding [1] is on record?
Its Binding is 0.205%.

What about the Binding (Rattus norvegicus) of the same compound?
The Binding was 1.26%.

For `CC(=O)[C@H]1CC[C@H]2[C@@H]3CCC4=CC(=O)CC[C@]4(C)[C@H]3CC[C@]12C`, which Binding [1] is on record?
The Binding was 100%.

What about the Binding (Rattus norvegicus) of the same compound?
The Binding was 100%.

What does the source list for `C[C@]1(O)CC[C@H]2[C@@H]3CCC4=CC(=O)CCC4=C3C=C[C@@]21C`?
Binding [1]: 98%; Binding (Rattus norvegicus): 142%

Which results are given for `CC12CC[C@H]3[C@@H]([C@H](I)C[C@H]4CC(=O)CCC43C)[C@@H]1CCC2O` (some centres not stated)?
Binding [1]: 0.239%; Binding (Rattus norvegicus): 1.12%
